For nine molecules, Ki, EC50 and ED50 results are on record in ChEMBL document CHEMBL1130407, “Structure-based design of new constrained cyclic agonists of the cholecystokinin CCK-B receptor” (J Med Chem, 1997).

Non-standard residues stand in square brackets, D forms with d. Residues, ends and D or L forms follow the SMILES beside them. *: point of attachment. NMeNle = CCCC[C@H](NC)C(=O)O; Boc = CC(C)(C)OC(=O)*

Experiment [1] addresses T1, Cholecystokinin receptor type A (Cavia porcellus, UniProt Q63931).
T1 sequence (Q63931 whole entry): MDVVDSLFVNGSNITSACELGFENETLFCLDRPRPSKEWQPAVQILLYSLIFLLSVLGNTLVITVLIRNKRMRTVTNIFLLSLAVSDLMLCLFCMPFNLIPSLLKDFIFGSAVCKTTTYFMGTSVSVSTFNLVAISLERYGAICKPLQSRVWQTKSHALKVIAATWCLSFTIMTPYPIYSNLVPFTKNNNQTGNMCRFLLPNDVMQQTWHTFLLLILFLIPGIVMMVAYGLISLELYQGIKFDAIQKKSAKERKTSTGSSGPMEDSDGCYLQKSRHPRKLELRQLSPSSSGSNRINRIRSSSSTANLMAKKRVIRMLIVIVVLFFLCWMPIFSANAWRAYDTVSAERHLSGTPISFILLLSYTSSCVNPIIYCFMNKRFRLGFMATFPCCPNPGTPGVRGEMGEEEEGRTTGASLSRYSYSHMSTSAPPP
In words: Inhibition of [3H]pCCK-8 binding to Cholecystokinin type A receptor of Guinea pig pancreatic membranes. The gist of the method:
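Guinea pig pancreatic membranes (0.2 mg protein/tube) incubated with 0.1 nM [3H]pCCK8 and varying competitor for 120 min at 25 °C. Buffer: 10 mM Pipes-HCl pH 6.5, 30 mM MgCl2, 0.2 mg/mL bacitracin, 0.2 mg/mL soybean trypsin inhibitor. Filtration read-out; Ki by Cheng–Prusoff; three experiments in triplicate, mean ± SEM.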

Experiment [2] addresses T2, Gastrin/cholecystokinin type B receptor (Rattus norvegicus, UniProt P30553).
T2 sequence (P30553 whole entry): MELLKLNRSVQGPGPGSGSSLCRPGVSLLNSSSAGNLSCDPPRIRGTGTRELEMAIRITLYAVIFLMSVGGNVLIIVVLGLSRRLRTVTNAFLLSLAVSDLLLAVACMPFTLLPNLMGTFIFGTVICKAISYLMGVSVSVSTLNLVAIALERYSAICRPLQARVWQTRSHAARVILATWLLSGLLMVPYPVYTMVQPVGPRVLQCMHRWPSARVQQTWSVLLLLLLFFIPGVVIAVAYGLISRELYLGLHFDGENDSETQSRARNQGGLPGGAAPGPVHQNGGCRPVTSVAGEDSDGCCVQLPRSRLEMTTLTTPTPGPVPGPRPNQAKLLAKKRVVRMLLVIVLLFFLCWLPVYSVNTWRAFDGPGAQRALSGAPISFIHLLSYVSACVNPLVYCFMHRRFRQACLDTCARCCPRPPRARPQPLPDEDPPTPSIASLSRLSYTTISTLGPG
In words: Affinity to inhibit [3H]pCCK-8 specific binding on rat brain Cholecystokinin type B receptor expressed in CHO cells. The experiment is classed as cell-based.

Experiment [3] addresses T2, Gastrin/cholecystokinin type B receptor. Briefly: Effective concentration for the stimulation of Inositol Phosphate accumulation in CHO cells expressing wild-type Cholecystokinin type B receptor. Format: functional, cell-based.
Experiment [4] has as its target T3, Gastrin/cholecystokinin type B receptor (Rattus norvegicus) (UniProt P30553).
T3 sequence (whole entry): T2 sequence (P30553 whole entry)
Briefly: Compound was tested for its ability to stimulate the CCK-B/gastrin receptor by measuring gastric acid output in the anesthetized perfused rat stomach. Format: functional, tissue-based. The gist of the method:
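Male Sprague–Dawley rats (300 ± 25 g), fasted 18 h with water available, anesthetized with intramuscular urethane (0.6–0.7 mL of 25% solution per 100 g). Compounds in saline given iv by continuous infusion. Gastric secretion collected every 15 min and H+ titrated with 0.01 N NaOH to pH 7. Output expressed as % of baseline; ED50 estimated from dose-response curves.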

`CSCC[C@H](NC(=O)[C@@H](N)Cc1c[nH]c2ccccc12)C(=O)N[C@@H](CC(=O)O)C(=O)N[C@@H](Cc1ccccc1)C(N)=O` [TETRAGASTRIN] showed a Ki in experiment [1] of 36100 nM.

Molecule `C[C@]1(Cc2c[nH]c3ccccc23)NC(=O)CC(=O)NCCCC[C@@H](C(=O)N[C@@H](CC(=O)O)C(=O)N[C@@H](Cc2ccccc2)C(N)=O)NC1=O` came in with a Ki in experiment [1] of 2290 nM. Compared with the last molecule, the Ki is about 16-fold lower.

Consider `C[C@]1(Cc2c[nH]c3ccccc23)NC(=O)CCCCSSCC[C@@H](C(=O)N[C@@H](CC(=O)O)C(=O)N[C@@H](Cc2ccccc2)C(N)=O)NC1=O`, for which the figures for the Ki in experiment [2] (cho) and in experiment [1] were 80 nM and 271 nM, respectively. In experiment [3] (cho), this molecule showed an EC50 of 7 nM.

As to `C[C@]1(Cc2c[nH]c3ccccc23)NC(=O)CCCCSSCC[C@H](C(=O)N[C@@H](CC(=O)O)C(=O)N[C@@H](Cc2ccccc2)C(N)=O)NC1=O`, the ED50 in experiment [4] turned out to be 52 nM/h/kg.

In experiment [1], `C[C@]1(Cc2c[nH]c3ccccc23)NC(=O)CCCCCCC[C@@H](C(=O)N[C@@H](CC(=O)O)C(=O)N[C@@H](Cc2ccccc2)C(N)=O)NC1=O` registered an inhibitory constant (Ki) greater than 10000 nM.

The molecule `C[C@]1(Cc2c[nH]c3ccccc23)NC(=O)CCCCCCC[C@H](C(=O)N[C@@H](CC(=O)O)C(=O)N[C@@H](Cc2ccccc2)C(N)=O)NC1=O` had an ED50 in experiment [4] of 7.6 nM/h/kg. This molecule gave an inhibitory constant (Ki) in experiment [1] of 2210 nM.

Turning to `C[C@]1(Cc2c[nH]c3ccccc23)NC(=O)CCCCCCCC[C@@H](C(=O)N[C@@H](CC(=O)O)C(=O)N[C@@H](Cc2ccccc2)C(N)=O)NC1=O`, the Ki in experiment [2] (cho) turned out to be 23 nM; in experiment [1] it was 2470 nM. This molecule also registered an EC50 in experiment [3] (cho) of 4 nM.

As to `C[C@]1(Cc2c[nH]c3ccccc23)NC(=O)CCCCCC[C@@H](C(=O)N[C@@H](CC(=O)O)C(=O)N[C@@H](Cc2ccccc2)C(N)=O)NC1=O`, the results for the inhibition constant Ki in experiment [2] (cho) and in experiment [1] were 142 nM and 2880 nM, respectively.

As for `CCCC[C@@H](C(=O)N[C@@H](CC(=O)O)C(=O)N[C@@H](Cc1ccccc1)C(N)=O)N(C)C(=O)[C@H](Cc1c[nH]c2ccccc12)NC(=O)OC(C)(C)C` (Boc-W[NMeNle]DF-NH2), the Ki was 8.7 nM in experiment [2] and greater than 5000 nM in experiment [1]. Besides, the concentration for a half-maximal effect (EC50) in experiment [3] came to 1.5 nM.
